# Test results: PMC9998351 (Steroids, 2023)
# Where “and” joins values, the source holds several entries; their conditions need not be identical. Equal values may be shown once. Entries after “also recorded” stand apart in the source; their conditions may differ.
# Key:
# Acute toxicity [1] = assay type: in vivo, mice; details: male, CD-1, mouse, in vivo, po
# male CD-1 mice = test: Acute toxicity; assay type: in vivo; details: male CD-1 mice
# [2] = Intravenous pharmacokinetics in rats; assay type: in vivo; details: for Cmax/D / Tmax / AUCinf / AUClast / C0 / CL / Cmax / T1/2 / Vss / Vz / AUC(0-inf) / AUC(0-t) / clearance / half-life / Vd: 1 mg/kg IV; for AUC(0-inf): AUCinf; for AUC(0-t): AUClast; for clearance: CL
# Procedure, shortened: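 Single 1 mg/kg IV dose to jugular-vein-catheterised Sprague Dawley rats (8–12 wk, 3/sex), given in cremophor:ethanol:saline (1:1:8), pH 4.0 (acetic acid), at 10 ml/kg. EDTA blood was taken at 5, 15, 30 min, 1, 2, 4, 6 and 24 h for plasma. Plasma was prepared by acetonitrile precipitation and aqueous dilution, then run on LC-MS/MS (positive ESI, MRM 439.2>371.2, abiraterone internal standard). Noncompartmental PK.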
# [3] = Chronic dosing toxicity in male nude mice; assay type: in vivo; details: male, Nude, mouse, in vivo, ip
# male Nude mice [4] = test: Chronic dosing toxicity in male nude mice; assay type: in vivo; details: male nude mice
# Acute toxicity [5] = assay type: in vivo, mice; details: male, Nude, mouse, in vivo, ip
# male Nude mice [6] = test: Acute toxicity; assay type: in vivo; details: male nude mice
# [7] = system: CRPC CWR22Rv1 xenograft tumors; details: ref [26], cited from earlier work
# [8] = Oral pharmacokinetics and bioavailability in rats; assay type: in vivo; details: both, Sprague Dawley, rat, plasma, oral
# Procedure, shortened: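 Sprague Dawley rats (8–12 wk, 3/sex/group, catheterised jugular vein) got one oral gavage dose of 10 or 50 mg/kg. Dose was a solution in cremophor:ethanol:saline (1:1:8), pH 4.0, at 10 ml/kg. EDTA plasma was collected at 5, 15, 30 min, 1, 2, 4, 6 and 24 h, precipitated with acetonitrile, and quantified by LC-MS/MS against abiraterone internal standard. Noncompartmental parameters; bioavailability from oral AUClast versus IV.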
# [9] = female rats, individual rat, 1 mg/kg
# [10] = female, Sprague Dawley, rat, plasma, iv, 1 mg/kg, female rats, GeoMean
# [11] = female, Sprague Dawley, rat, plasma, iv, 1 mg/kg, female rats, individual rat
# [12] = male rats, individual rat, 1 mg/kg
# [13] = male, Sprague Dawley, rat, plasma, iv, 1 mg/kg, male rats, GeoMean (third rat excluded)
smiles,measurement,setting,value
"C[C@]12CC[C@H](n3ccnc3)CC1=CC[C@@H]1[C@@H]2CC[C@]2(C)C(n3cnc4ccccc43)=CC[C@@H]12 [Compound 2, 3β-(1H-imidazole-1-yl)-17-(1H-benzimidazole-1-yl)-androsta-5,16-diene]",NOAEL at 72 h,Acute toxicity [1],> 300 mg/kg
same,Tolerability and mortality,"male CD-1 mice; 100 mg/kg PO, observed 72 hrs","well tolerated, and no mortality was observed"
same,Mortality,"male CD-1 mice; 1000 mg/kg PO, 3 mice, 1000 mg/kg","two mice died on days 2 and the third mice died on day 3; also recorded: Two mice were in a moribund stage and found dead 36 hrs. post dose, the third mice died 72 hrs. post dose"
same,Clinical signs,"male CD-1 mice; 1000 mg/kg PO, after 24 hrs","piloerection, apathy (inactive) and hypothermia"
same,"Gross necropsy, organ toxicity","male CD-1 mice; all three dose groups (100, 300, 1000 mg/kg PO), postmortem",no evident organ toxicity
same,Signs of toxicity at necropsy,"male CD-1 mice; low (100 mg/kg) and medium (300 mg/kg) dose PO, after 72 hrs",no signs of toxicity were observed
same,Cmax/D,"[2]; female rats, GeoMean",311 ng/mL/mg/kg
same,Tmax,"[2]; female rats, individual rat",0.0833 h
same,AUCinf,[2]; [9],199 µg·min/mL and 171 µg·min/mL
same,AUClast,[2]; [9],140 µg·min/mL and 126 µg·min/mL
same,C0,[2]; [9],342 ng/mL and 418 ng/mL
same,CL,[2]; [9],5.03 mL/min/kg and 5.85 mL/min/kg
same,Cmax,[2]; [9],291 ng/mL and 350 ng/mL
same,Cmax/D,[2]; [9],296 ng/mL/mg/kg and 291 ng/mL/mg/kg and 350 ng/mL/mg/kg
same,T1/2,[2]; [9],15.0 h and 13.8 h
same,Tmax,[2]; [9],0.25 h and 0.0833 h
same,Vss,[2]; [9],5.99 L/kg and 6.31 L/kg
same,Vz,[2]; [9],6.51 L/kg and 6.98 L/kg
same,AUC(0-inf),[2]; [10],3380 ng·h/mL
same,AUC(0-inf),[2]; [11],4130 ng·h/mL
same,AUC(0-t),[2]; [10],2400 ng·h/mL
same,AUC(0-t),[2]; [11],2800 ng·h/mL
same,C0,"[2]; female, Sprague Dawley, rat, plasma, iv, 1 mg/kg, C0, female rats, GeoMean",333 ng/mL
same,C0,"[2]; female, Sprague Dawley, rat, plasma, iv, 1 mg/kg, C0, female rats, individual rat",259 ng/mL
same,clearance,[2]; [10],4.92 mL/min/kg
same,clearance,[2]; [11],4.04 mL/min/kg
same,Cmax,"[2]; female, Sprague Dawley, rat, plasma, iv, 1 mg/kg, Cmax, female rats, GeoMean",311 ng/mL
same,Cmax,"[2]; female, Sprague Dawley, rat, plasma, iv, 1 mg/kg, Cmax, female rats, individual rat",296 ng/mL
same,half-life,"[2]; female, Sprague Dawley, rat, plasma, iv, 1 mg/kg, T1/2, female rats, GeoMean",14.3 h
same,half-life,"[2]; female, Sprague Dawley, rat, plasma, iv, 1 mg/kg, T1/2, female rats, individual rat",14.1 h
same,Tmax,"[2]; female, Sprague Dawley, rat, plasma, iv, 1 mg/kg, Tmax, female rats, GeoMean",0.12 h
same,Vd,"[2]; female, Sprague Dawley, rat, plasma, iv, 1 mg/kg, Vss, female rats, GeoMean",5.73 L/kg
same,Vd,"[2]; female, Sprague Dawley, rat, plasma, iv, 1 mg/kg, Vss, female rats, individual rat",4.96 L/kg
same,Vd,"[2]; female, Sprague Dawley, rat, plasma, iv, 1 mg/kg, Vz, female rats, GeoMean",6.08 L/kg
same,Vd,"[2]; female, Sprague Dawley, rat, plasma, iv, 1 mg/kg, Vz, female rats, individual rat",4.93 L/kg
same,Overt toxic effects during conduct of PK study,"[2]; male and female rats, single dose 1 mg/kg IV, 10 or 50 mg/kg PO",No overt toxic effects were observed
same,Cmax/D,"[2]; male rats, GeoMean (third rat excluded)",305 ng/mL/mg/kg
same,AUCinf,[2]; [12],64.0 µg·min/mL and 321 µg·min/mL
same,AUClast,[2]; [12],46.6 µg·min/mL and 139 µg·min/mL
same,C0,[2]; [12],443 ng/mL
same,CL,[2]; [12],15.6 mL/min/kg and 3.11 mL/min/kg
same,Cmax,[2]; [12],392 ng/mL
same,Cmax/D,[2]; [12],237 ng/mL/mg/kg and 392 ng/mL/mg/kg
same,T1/2,[2]; [12],2.96 h and 31.4 h
same,Vss,[2]; [12],8.14 L/kg
same,Vz,[2]; [12],4.00 L/kg and 8.46 L/kg
same,AUC(0-inf),[2]; [13],2380 ng·h/mL
same,AUC(0-t),[2]; [13],1340 ng·h/mL
same,C0,"[2]; male, Sprague Dawley, rat, plasma, iv, 1 mg/kg, C0, male rats, GeoMean (third rat excluded)",336 ng/mL
same,C0,"[2]; male, Sprague Dawley, rat, plasma, iv, 1 mg/kg, C0, male rats, individual rat",254 ng/mL
same,clearance,[2]; [13],6.97 mL/min/kg
same,Cmax,"[2]; male, Sprague Dawley, rat, plasma, iv, 1 mg/kg, Cmax, male rats, GeoMean (third rat excluded)",305 ng/mL
same,Cmax,"[2]; male, Sprague Dawley, rat, plasma, iv, 1 mg/kg, Cmax, male rats, individual rat",237 ng/mL
same,half-life,"[2]; male, Sprague Dawley, rat, plasma, iv, 1 mg/kg, T1/2, male rats, GeoMean (third rat excluded)",9.64 h
same,Tmax,"[2]; male, Sprague Dawley, rat, plasma, iv, 1 mg/kg, Tmax, male rats, GeoMean (third rat excluded)",0.0833 h
same,Tmax,"[2]; male, Sprague Dawley, rat, plasma, iv, 1 mg/kg, Tmax, male rats, individual rat",0.0833 h
same,Vd,"[2]; male, Sprague Dawley, rat, plasma, iv, 1 mg/kg, Vss, male rats, GeoMean (third rat excluded)",5.81 L/kg
same,Vd,"[2]; male, Sprague Dawley, rat, plasma, iv, 1 mg/kg, Vss, male rats, individual rat",4.14 L/kg
same,Vd,"[2]; male, Sprague Dawley, rat, plasma, iv, 1 mg/kg, Vz, male rats, GeoMean (third rat excluded)",5.82 L/kg
same,MTD at 14 days,[3],25 to 50 mg/kg
same,Mortality,"male Nude mice [4]; 0.5 MTD group, five days a week for two weeks, day 7",Two mice died
same,Condition of other groups,"male Nude mice [4]; chronic dosing 0.2 MTD and MTD groups, 14 days",looked healthy
same,MTD at 2 weeks,Acute toxicity [5],50 mg/kg
same,Mortality,"male Nude mice [6]; 100 mg/kg single intraperitoneal dose, 3 mice, 100 mg/kg",one mouse died in the 100 mg/kg group
same,Signs of toxicity,"male Nude mice [6]; 25 and 50 mg/kg single intraperitoneal dose, two weeks",did not exhibit any signs of toxicity
same,Host toxicity,[7]; CWR22Rv1 xenograft study,no apparent host toxicity
same,Suppression of tumor growth,"[7]; CWR22Rv1 xenograft, 2 at 7.53-fold lower equimolar dose than Gal, p < 0.01",84%
same,Efficacy compared with enzalutamide,[7]; CWR22Rv1 xenograft,more efficacious than enzalutamide
same,bioavailability,[8],32 to 47%
